Here are results for 2 compounds from ChEMBL document CHEMBL4334484, “Polyketides and a Dihydroquinolone Alkaloid from a Marine-Derived Strain of the Fungus Metarhizium marquandii” (2019).

Activity calls are given as the source filed them. The rule behind the calls is not given here.

In one assay the test system is Acinetobacter baumannii. The assay is described as follows: Antibacterial activity against Acinetobacter baumannii BAA 1605 by CLSI protocol based broth microdilution method. The format is functional. In short, it runs like this: (§1)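 Serial 2-fold dilutions, DMSO diluted along with compounds; highest concentration tested 64 μg/mL. Moxifloxacin positive control for S. aureus, rifampicin for A. baumanii and P. aeruginosa.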

Assay [1] relates to Staphylococcus aureus. Kind of assay: Antibacterial activity against Staphylococcus aureus ATCC 700699 by CLSI protocol based broth microdilution method. The format is functional. The method, boiled down: as §1
For the next assay, the system named is L5178Y. The assay is described as follows: Cytotoxicity against mouse L5178Y cells assessed as cell growth inhibition at 10 ug/ml measured after 72 hrs by MTT assay. The format is functional, cell-based. In short, it runs like this:
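L5178Y mouse lymphoma cells, MTT read-out relative to untreated controls, compounds at 10 μg/mL. Negative control: medium with 0.1% ethylene glycol monomethyl ether/DMSO; kahalalide F positive control. Three independent experiments, each in triplicate.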

Another assay relates to Pseudomonas aeruginosa. Kind of assay: Antibacterial activity against Pseudomonas aeruginosa 27853 by CLSI protocol based broth microdilution method. The class given is functional. The method, boiled down:
as §1

For assay [2], the system named is Mycobacterium tuberculosis. Kind of assay: Antibacterial activity against Mycobacterium tuberculosis by CLSI protocol based broth microdilution method. The format is functional. The method, boiled down:
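Broth microdilution per CLSI guidelines. Serial 2-fold dilutions up to a highest tested concentration of 64 μg/mL, with DMSO diluted along with the compounds. Rifampicin served as positive control.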

The subject of assay [3] is Staphylococcus aureus. The assay is described as follows: Antibacterial activity against Staphylococcus aureus ATCC 29213 by CLSI protocol based broth microdilution method. The format is functional. The method, boiled down:
as §1

As for `O=C1Nc2ccccc2[C@](O)(c2cccc(O)c2)[C@H]1O`, the MIC (in the assay on Acinetobacter baumannii; with Staphylococcus aureus [1]; with Pseudomonas aeruginosa; in assay [2]; against Staphylococcus aureus [3]) was greater than 100 µM throughout. The outcome in the assay on L5178Y was inactive.
Take `CC(=O)c1cc(C)c(O)c(CC2=C(O)C(CC(=O)O)OC2=O)c1O` (racemic): the MIC (with Acinetobacter baumannii; in the assay on Staphylococcus aureus [1]; in the assay on Pseudomonas aeruginosa; in assay [2]; in the assay with Staphylococcus aureus [3]) was greater than 100 µM each time. Also, the result in the assay with L5178Y was inactive.
